Values after ≈ are worked out from the molar mass of the structure shown.
Columns and labels:
[1] = molecular target: rat intestinal sucrase (Rattus norvegicus, UniProt P23739); assay: Kinetic study of α-glucosidase inhibition; format: biochemical
Outline: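 Test compound in phosphate buffer pH 6.9 with rat intestinal α-glucosidase. Sucrose was varied over 20–100 mM, with and without inhibitor, and incubated at 37 °C for 40 min. […] Lineweaver–Burk plots gave the inhibition type. Secondary plots of slopes and intercepts against inhibitor concentration gave Ki and Ki′.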

[2] = system: rat intestinal maltase; assay: Kinetic study of α-glucosidase inhibition; format: biochemical
Outline: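 Rat intestinal α-glucosidase with test compound in phosphate buffer pH 6.9. Maltose was varied over 2–10 mM, with and without inhibitor, and the mixture was incubated at 37 °C for 10 min. […] Inhibition type came from Lineweaver–Burk plots. Ki and Ki′ came from secondary plots of slopes and intercepts versus inhibitor concentration.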

[3] = molecular target: yeast α-glucosidase; conditions: ref Suttithumsatid and co-workers, 2022; cited from earlier work
[4] = dissociation constant of ESI complex, secondary plots

Sequence of rat intestinal sucrase (P23739 whole entry): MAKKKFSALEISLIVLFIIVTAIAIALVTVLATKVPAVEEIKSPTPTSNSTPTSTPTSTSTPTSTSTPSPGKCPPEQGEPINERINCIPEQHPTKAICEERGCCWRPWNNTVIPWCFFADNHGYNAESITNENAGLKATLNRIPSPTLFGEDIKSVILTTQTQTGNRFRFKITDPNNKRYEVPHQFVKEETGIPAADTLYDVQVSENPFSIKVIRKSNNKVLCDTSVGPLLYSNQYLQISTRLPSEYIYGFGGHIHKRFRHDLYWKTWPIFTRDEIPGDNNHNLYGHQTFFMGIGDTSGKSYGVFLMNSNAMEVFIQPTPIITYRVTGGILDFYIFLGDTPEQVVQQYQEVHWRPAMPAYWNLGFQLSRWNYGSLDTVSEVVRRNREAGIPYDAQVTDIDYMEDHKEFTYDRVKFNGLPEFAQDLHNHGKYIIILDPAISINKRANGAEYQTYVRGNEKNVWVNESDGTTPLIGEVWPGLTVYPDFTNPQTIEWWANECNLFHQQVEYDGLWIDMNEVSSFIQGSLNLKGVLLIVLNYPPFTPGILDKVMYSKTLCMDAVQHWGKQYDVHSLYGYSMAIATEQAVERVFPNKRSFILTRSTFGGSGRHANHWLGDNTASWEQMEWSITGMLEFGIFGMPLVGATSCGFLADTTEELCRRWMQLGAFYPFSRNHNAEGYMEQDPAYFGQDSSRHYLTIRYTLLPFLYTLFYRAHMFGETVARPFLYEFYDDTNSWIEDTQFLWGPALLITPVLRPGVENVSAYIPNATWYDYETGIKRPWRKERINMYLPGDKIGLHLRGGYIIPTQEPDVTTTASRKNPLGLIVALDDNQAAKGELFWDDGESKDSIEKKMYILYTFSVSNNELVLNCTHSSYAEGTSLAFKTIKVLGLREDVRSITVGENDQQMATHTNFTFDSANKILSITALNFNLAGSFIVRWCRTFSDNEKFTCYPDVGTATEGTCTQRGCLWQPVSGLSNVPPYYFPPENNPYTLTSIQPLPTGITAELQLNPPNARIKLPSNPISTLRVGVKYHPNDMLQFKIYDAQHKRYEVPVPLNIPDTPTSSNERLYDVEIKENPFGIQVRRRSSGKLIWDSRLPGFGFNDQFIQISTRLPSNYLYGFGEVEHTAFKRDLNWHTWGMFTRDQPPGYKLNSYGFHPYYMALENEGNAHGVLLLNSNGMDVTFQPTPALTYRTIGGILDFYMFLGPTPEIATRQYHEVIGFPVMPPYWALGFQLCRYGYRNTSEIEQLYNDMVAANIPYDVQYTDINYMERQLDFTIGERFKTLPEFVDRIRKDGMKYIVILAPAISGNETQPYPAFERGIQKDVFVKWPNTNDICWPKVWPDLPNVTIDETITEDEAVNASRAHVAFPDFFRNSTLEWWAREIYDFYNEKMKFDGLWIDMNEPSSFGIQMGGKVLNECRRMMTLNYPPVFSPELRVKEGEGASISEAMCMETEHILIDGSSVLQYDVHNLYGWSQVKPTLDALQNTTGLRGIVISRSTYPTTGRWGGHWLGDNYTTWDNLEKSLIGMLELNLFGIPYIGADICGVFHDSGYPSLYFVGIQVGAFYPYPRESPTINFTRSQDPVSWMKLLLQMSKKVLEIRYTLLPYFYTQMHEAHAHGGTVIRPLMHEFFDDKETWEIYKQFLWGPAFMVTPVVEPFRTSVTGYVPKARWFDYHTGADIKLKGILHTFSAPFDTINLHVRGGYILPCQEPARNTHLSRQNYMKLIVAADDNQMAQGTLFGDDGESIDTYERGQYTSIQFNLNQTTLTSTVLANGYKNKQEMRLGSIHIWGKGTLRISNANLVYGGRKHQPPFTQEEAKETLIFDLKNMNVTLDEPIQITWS

| Compound | Inhibition type, sucrase ([1]; Lineweaver–Burk plots, sucrose 20–100 mM) | Ki′, sucrase [1, 4] | Inhibition type, maltase ([2]; Lineweaver–Burk plots, maltose 2–10 mM) | Ki′, maltase [2, 4] | IC50, yeast α-glucosidase inhibition [3] |
| --- | --- | --- | --- | --- | --- |
| CCCCCc1cc(O)c2c(c1)OC(C)(C)c1ccc(C)cc1-2 [Compound 15, cannabinol] | Uncompetitive | 434.8 µM | Uncompetitive | 196.4 µM |  |
| C=C(C)[C@@H]1CCC(C)=C[C@H]1c1c(O)cc(CCCCC)cc1O [CBD] |  |  |  |  | 5.5 µg/mL (≈ 17.5 µM) |
